For assay [1], the system named is Adult male Wistar rats. The assay can be described thus: AgRP-induced weight gain in free-feeding rats, ICV injection. In kind it is in vivo, rat. An outline of the steps: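 Adult male Wistar rats, housed individually on a 12-12h light:dark cycle with chow. Third-ventricle cannula implanted under isoflurane, recovery ≥7 days, placement verified by a plasma glucose rise after ICV 5-thio-D-glucose. ICV pre-treatment with vehicle or test peptide, then 1 h later AgRP (0.01 nmol) or vehicle; n=8–10/group. Body weight gain followed over 5 days.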

Assay [2] addresses T1, MC1R (Homo sapiens, UniProt Q01726). The conditions noted are these: cited from earlier work.
The target of assay [3] is T1, MC1R. Put plainly: Competitive. In kind it is binding. The method in brief: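 Intact HEK 293T cells were transiently transfected with a human MC1R construct (calcium phosphate), harvested after 20 h and plated at 10,000–70,000 cells/well in binding buffer. Eu-NDP-MSH ([…]) plus 3-fold dilutions of test peptide (9.0×10−6M to 4.6×10−10M) were incubated for 2 h at 37°C. Read-out was time-resolved fluorescence. Tracer Kd came from saturation binding. Three independent experiments, in duplicate.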

Assay [4] has as its target human MC4R (Homo sapiens, UniProt P32245). Put plainly: Competitive. In kind it is binding. The method in brief: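 Intact HEK293T cells transiently transfected (calcium phosphate) with human MC4R, harvested 20 h later, in L*R binding buffer at 10,000–70,000 cells/well. […] Washed, DELFIA enhancement, time-resolved fluorescence. Three independent experiments in duplicate.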

Assay [5] relates to Melan-a cells (MC1R activation). The conditions noted are these: ref Candille et al., 2007; cited from earlier work.
The target of assay [6] is T1, MC1R. The conditions noted are these: read-out: MC1R Ki; ref Kiefer et al., 1998; cited from earlier work.

Like-named read-outs stand apart in the source and are kept apart here. Positions of bridges follow the written chain, without caps; N, C: chain ends. No end group written: not given here.

T1 sequence (Q01726 whole entry): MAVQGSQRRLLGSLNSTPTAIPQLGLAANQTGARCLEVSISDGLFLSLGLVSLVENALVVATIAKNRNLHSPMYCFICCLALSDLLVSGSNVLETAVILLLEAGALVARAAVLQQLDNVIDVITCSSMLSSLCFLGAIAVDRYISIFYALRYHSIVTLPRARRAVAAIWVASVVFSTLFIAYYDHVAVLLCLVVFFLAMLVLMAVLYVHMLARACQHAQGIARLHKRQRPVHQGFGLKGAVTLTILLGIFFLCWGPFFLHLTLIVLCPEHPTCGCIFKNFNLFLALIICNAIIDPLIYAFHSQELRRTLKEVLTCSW
human MC4R, sequence (P32245 whole entry): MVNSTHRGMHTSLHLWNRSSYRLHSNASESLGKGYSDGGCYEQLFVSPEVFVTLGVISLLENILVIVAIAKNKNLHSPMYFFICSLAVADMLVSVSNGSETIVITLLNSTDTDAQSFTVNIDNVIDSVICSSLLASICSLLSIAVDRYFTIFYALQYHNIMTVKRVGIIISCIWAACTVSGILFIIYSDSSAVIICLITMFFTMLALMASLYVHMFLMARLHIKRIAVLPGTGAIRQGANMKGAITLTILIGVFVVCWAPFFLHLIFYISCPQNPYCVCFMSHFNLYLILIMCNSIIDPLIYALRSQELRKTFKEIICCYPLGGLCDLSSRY

As for “Agouti-related protein (SPRRCVRLHESCLGQQVPCCDPCATCYCRFFNAFCYCRKLGTATNLCSRT; UniProt P56473 82-131, looked up) [AgRP]”, the “effect on body weight (energy balance response)” value in assay [1] (ICV 0.01 nmol (submaximal dose)) is “increased weight gain”. Further, the “effect on food intake in the first 24 hours” value in assay [1] (ICV 0.01 nmol, data not shown) is recorded as “no detectable effect on food intake”.

Take Asip (from UniProt P42127): the Ki in assay [2] is 2.6 nM.

Turning to “GIINTLQKYYCRVRGGRSAVLSSLPKEEQIGKSSTRGRKCSRRKK-NH2 (disulfide 11-40) [CysT-V]”, the Ki in assay [3] was found to be 243 nM; in assay [4], 206 nM.

For “GIINTLQKYYSRVRGGRSAVLSSLPKEEQIGKSSTRGRKSSRRKK-NH2 [Cys->Ser]”, the Ki in assay [3] was determined as 297 nM; in assay [4] it was 436 nM.

“GIINTLQKYYSRVRGGRSAV-NH2 [N-term Truncate]” yielded a Ki in assay [3] above 5000 nM.

For canine β-defensin 103 [CBD103], the “effect on cAMP levels in Melan-a cells” value in assay [5] was “neither CBD103 ([Candille et al., 2007]) nor HBD3 (Figure S1A) stimulate or reduce cAMP levels”.

B1: RFF→AFF mutation in Asip: Asip mutant with RFF motif changed to AFF, literature value (protein)
chain: HLALEETLGDDRSLRSNSSMNSLDFSSVSIVALNKKSKKISRKEAEKRKRSSKKKASMKKVARPPPPSPCVATRDSCKPPAPACCDPCASCQCAFFGSACTCRVLNPNC
Regarding B1, the Ki in assay [6] is above 1900 nM.

(Values after PMC3714013 (Chemistry & biology, 2013).)
